Calls of active or inactive are those of the source. The rule behind the calls is not given here.
What was measured:
HepG2 [1] = experiment: Cytotoxicity against human HepG2 cells after 72 hrs by MTS assay; assay type: functional, cell-based; conditions: Homo sapiens, HepG2, 72 h; read-out: IC50
How it was run: (§1)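 Human cancer lines treated for 72 h and proliferation/viability read by MTS assay; dose-response curves in duplicate with IC50 taken from the curves; MCF7R is the P-gp (MDR1)-expressing resistant line.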

HL-60 [2] = experiment: Cell cycle arrest in human HL60 cells assessed as increase in G0/G1 peak at 200 nM after 48 hrs by FACS analysis; assay type: functional, cell-based
How it was run: (§2)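 HL60 cells treated for 48 h; vehicle control 1% DMSO, doxorubicin as positive control. Propidium iodide staining, DNA content by flow cytometry giving cell-cycle distribution (G2/M, G0-G1 peaks); n = 4, each sample in duplicate.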

KB = experiment: Cytotoxicity against human KB cells after 72 hrs by MTS assay; assay type: functional, cell-based; how it was run: as §1
HeLa [3] = experiment: Induction of eIF-2alpha phosphorylation in human HeLa cells at 100 uM by Western blotting; assay type: functional, cell-based
How it was run: (§3)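 HeLa cells treated 1 h with DMSO, sodium arsenite (500 μM, positive control) or compound (100 or 500 μM); 10 μg total protein by SDS-PAGE/Western blot with anti-eIF2α and anti-phospho-eIF2α, ECL detection.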

HL-60 [4] = experiment: Inhibition of proteasome activity in human HL60 cells at 2 to 20 nM
How it was run: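 Lysates of HL60 cells incubated with compound; in vitro chymotrypsin-like and trypsin-like proteasome activities measured with fluorogenic AMC substrates (LLVY-AMC, RLR-AMC).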

HCT-15 = experiment: Cytotoxicity against human HCT15 cells after 72 hrs by MTS assay; assay type: functional, cell-based; conditions: Homo sapiens, HCT-15, 72 h; read-out: IC50; how it was run: as §1
HL-60 [5] = experiment: Cell cycle arrest in human HL60 cells assessed as increase in G0/G1 peak at 20 nM after 48 hrs by FACS analysis; assay type: functional, cell-based; how it was run: as §2
HeLa [6] = experiment: Induction of stress granules in human HeLa cells assessed as MLN51 and FMRP marker protein at 100 uM after 8 hrs; assay type: functional, cell-based
How it was run: (§4)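 HeLa on coverslips in DMEM/5% FCS, cultured 24 h, then exposed to 50 nM-500 μM for 30 min to 8 h; immunofluorescence for stress-granule markers MLN51 (rabbit) and FMRP (mouse); cycloheximide 10 μg/mL and puromycin 100 μg/mL (1 h) as positive controls.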

HCT-116 = experiment: Cytotoxicity against human HCT116 cells after 72 hrs by MTS assay; assay type: functional, cell-based; conditions: HCT-116, 72 h; how it was run: as §1
Oryctolagus cuniculus = species on record: Oryctolagus cuniculus; experiment: Inhibition of capped and polyadenylated luciferase mRNA […] in rabbit reticulocyte lysate at 10000 nM after 1 hr; assay type: functional
How it was run: (§5)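 Cell-free translation of capped, polyadenylated luciferase mRNA in rabbit reticulocyte lysate, luciferase output as read-out; incubation 1 h; IC50 derived.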

HL-60 [7] = experiment: Induction of apoptosis in human HL60 cells assessed as caspase 3/7-mediated DEVD-AMC substrate cleavage at 24 to 72 hrs by spectroscopy; assay type: functional, cell-based
Mus musculus [8] = experiment: Toxicity in B6 mouse assessed as body weight loss at 0.1 mg/kg, ip twice a day for 4 consecutive days measured on day 13; assay type: organism-based; set-up: dose 0.1 mg/kg, route intraperitoneal; conditions: in vivo
How it was run: (§6)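 Male B6 mice dosed i.p. at 0.1 mg/kg twice daily for four consecutive days; body weight recorded daily over 13 days and signs of acute toxicity such as diarrhea noted.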

H9c2 [9] = experiment: Induction of apoptosis in rat H9c2 cells at 0.5 to 50 nM after 24 hrs by FACS analysis; assay type: cell-based; conditions: h9c2, 24 h, 0.05 µM
How it was run: (§7)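 Rat H9c2 cardiomyoblasts treated 24 h (0.5-50 nM) or 24, 48 and 72 h (20 nM) versus vehicle; annexin V plus propidium iodide labeling and FACS for apoptosis; viability in parallel by MTS; doxorubicin 1 μM as positive control.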

H9c2 [10] = experiment: Induction of apoptosis in rat H9c2 cells at 20 nM after 72 hrs by FACS analysis; assay type: cell-based; conditions: h9c2, 72 h, 0.02 µM; how it was run: as §7
HeLa [11] = experiment: Induction of stress granules in human HeLa cells assessed as MLN51 and FMRP marker protein at 100 uM after 2 hrs; assay type: functional, cell-based; how it was run: as §4
HL-60 [12] = experiment: Induction of apoptosis in human HL60 cells assessed as caspase 3/7-mediated DEVD-AMC substrate cleavage at 1 to 1000 nM after 48 hrs by spectroscopy; assay type: functional, cell-based
How it was run: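 HL60 cells treated 48 h, doxorubicin as positive control; whole-cell extracts incubated with DEVD-AMC, fluorescence release followed over time; rate from slope of linear phase, expressed as fold-activation over DMSO-treated control.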

HeLa [13] = experiment: Effect on apoptosis inducing factor localization into nucleus in human HeLa cells at 20 nM after 72 hrs; assay type: functional, cell-based
HL-60 [14] = experiment: Cytotoxicity against human HL60 cells after 72 hrs by MTS assay; assay type: functional, cell-based; conditions: HL-60, 72 h
How it was run: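 HL60 cells exposed to compound for 72 h; proliferation/viability read by MTS assay. IC50 taken from dose-response curves run in duplicate.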

HeLa [15] = experiment: Induction of stress granules in human HeLa cells assessed as MLN51 and FMRP marker protein at 500 nM after 8 hrs; assay type: functional, cell-based; how it was run: as §4
HL-60 [16] = experiment: Antiproliferative activity against human HL60 cells at 50 nM in presence of […] inhibitor necrostatin 1; assay type: functional, cell-based
How it was run: (§8)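 HL60 cells exposed for 72 h, with or without co-treatment with Z-VAD-FMK (50 μM), necrostatin-1 (50 μM) or 3-methyladenine (2 mM). Antiproliferative effect was compared against vehicle.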

HL-60 [17] = experiment: Induction of apoptosis in human HL60 cells assessed as caspase 9-mediated […]-AMC substrate cleavage at 1 to 1000 nM after 48 hrs by spectroscopy; assay type: functional, cell-based
HL-60 [18] = experiment: Induction of apoptosis in human HL60 cells assessed as cell killing at 20 nM after 72 hrs by annexin V flow cytometry; assay type: functional, cell-based
How it was run: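 HL60 cells treated with 20 nM for 72 h; apoptosis quantified by annexin V staining and flow cytometry.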

H9c2 [19] = experiment: Induction of apoptosis in rat H9c2 cells at 20 nM after 48 hrs by FACS analysis; assay type: cell-based; conditions: h9c2, 48 h, 0.02 µM; how it was run: as §7
HeLa [20] = experiment: Induction of caspase 12 translocation from endoplasmic reticulum to nucleus in human HeLa cells at 50 uM after 72 hrs by DAPI staining; assay type: functional, cell-based
How it was run: (§9)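 HeLa cells treated 72 h with compound or vehicle; immunocytochemistry co-labeling with anti-AIF and anti-caspase-12 antibodies, nuclei stained with DAPI to assess nuclear localization.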

Mus musculus [21] = experiment: Toxicity in B6 mouse assessed as diarrhea at 0.1 mg/kg, ip twice a day for 4 consecutive days measured on day 13; assay type: organism-based; set-up: dose 0.1 mg/kg, route intraperitoneal; conditions: in vivo; how it was run: as §6
HeLa [22] = experiment: Induction of apoptosis inducing factor translocation from […] to nucleus in human HeLa cells at 50 uM after 72 hrs by DAPI staining; assay type: functional, cell-based; how it was run: as §9
HeLa [23] = experiment: Induction of stress granules in human HeLa cells assessed as MLN51 and FMRP marker protein at >10 uM; assay type: functional, cell-based; how it was run: as §4
[24] = Inhibition of capped and polyadenylated luciferase mRNA in rabbit reticulocyte lysate; assay type: functional, Oryctolagus cuniculus; how it was run: as §5
HL-60 [25] = experiment: Antiproliferative activity against human HL60 cells at 50 nM in presence of caspase inhibitor Z-VAD-FMK; assay type: functional, cell-based; how it was run: as §8
H9c2 [26] = experiment: Cytotoxicity against rat H9c2 cells at 20 nM after 48 hrs by FACS analysis; assay type: cell-based; conditions: h9c2, 48 h, 0.02 µM; how it was run: as §7
H9c2 [27] = experiment: Cytotoxicity against rat H9c2 cells at 20 nM after 72 hrs by FACS analysis; assay type: cell-based; conditions: h9c2, 72 h, 0.02 µM; how it was run: as §7
MCF7 [28] = experiment: Cytotoxicity against human MCF7 cells after 72 hrs by MTS assay; assay type: functional, cell-based; conditions: Homo sapiens, MCF7, 72 h; read-out: IC50; how it was run: as §1
[29] = molecular target: ATP-dependent translocase ABCB1 (Homo sapiens, UniProt P08183); experiment: Inhibition of P-glycoprotein expressing human MCF7 cells assessed as change in rhodamine 123 efflux at 0.1 to 1 uM; assay type: cell-based
HL-60 [30] = experiment: Antiproliferative activity against human HL60 cells at 50 nM in presence of […] inhibitor 3-methyladenine; assay type: functional, cell-based; how it was run: as §8
HL-60 [31] = experiment: Cytotoxicity against human HL60 cells at 20 uM after 72 hrs in presence of m-calpain inhibitor N-acetyl-Leu-Leu-methioninal; assay type: functional, cell-based
How it was run: (§10)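 HL60 cells treated 72 h with or without caspase-12 inhibitor ATAD (10 μM) or m-calpain inhibitor N-acetyl-Leu-Leu-methioninal (20 μM); cytotoxicity compared with vehicle.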

HL-60 [32] = experiment: Induction of apoptosis in human HL60 cells assessed as […] mediated LEHD-AMC substrate cleavage at 1 to 1000 nM after 48 hrs by spectroscopy; assay type: functional, cell-based
HL-60 [33] = experiment: Cytotoxicity against human HL60 cells at 20 uM after 72 hrs in presence of caspase 12 inhibitor ATAD; assay type: functional, cell-based; how it was run: as §10
HepG2 [34] = experiment: Enhancement of doxorubicin-induced cytotoxicity against human HepG2 cells after 72 hrs by MTS assay; assay type: functional, cell-based
How it was run: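 HepG2 cells given the test agent alone or together with 150 nM doxorubicin for 72 h; proliferation by MTS assay; duplicate experiments, n = 3.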

HeLa [35] = experiment: Induction of eIF-2alpha phosphorylation in human HeLa cells at 500 uM by Western blotting; assay type: functional, cell-based; how it was run: as §3
MCF7 [36] = experiment: Cytotoxicity against human MCF7 cells expressing P-glycoprotein after 72 hrs by MTS assay; assay type: functional, cell-based; conditions: Homo sapiens, MCF7, 72 h; read-out: IC50; how it was run: as §1

Chain of ATP-dependent translocase ABCB1 (P08183 whole entry): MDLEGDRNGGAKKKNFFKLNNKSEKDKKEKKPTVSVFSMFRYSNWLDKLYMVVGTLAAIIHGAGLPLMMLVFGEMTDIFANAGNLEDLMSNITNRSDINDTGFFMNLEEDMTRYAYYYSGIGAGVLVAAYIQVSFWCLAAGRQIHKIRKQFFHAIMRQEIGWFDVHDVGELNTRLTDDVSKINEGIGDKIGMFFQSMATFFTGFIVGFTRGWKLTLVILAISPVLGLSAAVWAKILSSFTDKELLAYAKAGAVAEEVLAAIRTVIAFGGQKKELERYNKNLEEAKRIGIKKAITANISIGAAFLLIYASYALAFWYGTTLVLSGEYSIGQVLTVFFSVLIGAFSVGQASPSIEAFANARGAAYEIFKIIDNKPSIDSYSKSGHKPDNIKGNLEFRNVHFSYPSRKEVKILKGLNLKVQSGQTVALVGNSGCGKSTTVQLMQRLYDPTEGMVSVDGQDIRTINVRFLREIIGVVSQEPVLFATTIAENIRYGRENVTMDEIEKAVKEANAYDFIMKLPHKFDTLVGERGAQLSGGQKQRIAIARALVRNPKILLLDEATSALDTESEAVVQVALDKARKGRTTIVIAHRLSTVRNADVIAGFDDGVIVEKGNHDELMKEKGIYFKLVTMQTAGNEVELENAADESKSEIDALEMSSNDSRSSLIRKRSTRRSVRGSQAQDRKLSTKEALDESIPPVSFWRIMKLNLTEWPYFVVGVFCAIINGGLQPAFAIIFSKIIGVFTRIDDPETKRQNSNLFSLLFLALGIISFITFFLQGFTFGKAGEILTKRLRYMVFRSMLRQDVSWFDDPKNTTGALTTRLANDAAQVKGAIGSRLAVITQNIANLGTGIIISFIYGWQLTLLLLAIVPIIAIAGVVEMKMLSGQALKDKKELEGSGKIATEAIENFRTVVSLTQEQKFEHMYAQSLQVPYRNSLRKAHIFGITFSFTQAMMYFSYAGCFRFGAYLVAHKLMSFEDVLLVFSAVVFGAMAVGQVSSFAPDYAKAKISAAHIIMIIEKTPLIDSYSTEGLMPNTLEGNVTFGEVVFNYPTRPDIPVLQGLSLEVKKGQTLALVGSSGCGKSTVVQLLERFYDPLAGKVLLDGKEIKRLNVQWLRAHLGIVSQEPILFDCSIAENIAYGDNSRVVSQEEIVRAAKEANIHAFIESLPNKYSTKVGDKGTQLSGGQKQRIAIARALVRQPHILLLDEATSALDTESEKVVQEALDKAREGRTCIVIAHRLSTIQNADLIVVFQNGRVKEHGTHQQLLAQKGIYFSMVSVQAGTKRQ

SMILES: COc1cc(OC)c2c(c1)O[C@@]1(c3ccc(Br)cc3)[C@H](c3ccccc3)C[C@@H](O)[C@@]21O
- IC50 (HepG2 [1]): 4 nM
- Activity (HL-60 [2]): Active
- IC50 (KB): < 1 nM
- Activity (HeLa [3]): Active
- Activity (HL-60 [4]): inactive
- IC50 (HCT-15): 1 nM
- Activity (HL-60 [5]): Active
- Activity (HeLa [6]): Active
- IC50 (HCT-116): < 1 nM
- Activity (Oryctolagus cuniculus): Active
- Activity (HL-60 [7]): inactive
- Activity (Mus musculus [8]): Non-toxic
- Activity (H9c2 [9]): Not Active
- Activity (H9c2 [10]): Not Active
- Activity (HeLa [11]): Active
- Activity (HL-60 [12]): inactive
- Activity (HeLa [13]): Active
- IC50 (HL-60 [14]): < 1 nM
- Activity (HeLa [15]): Active
- Activity (HL-60 [16]): inactive
- Activity (HL-60 [17]): inactive
- Activity (HL-60 [18]): Active
- Activity (H9c2 [19]): Not Active
- Activity (HeLa [20]): Active
- Activity (Mus musculus [21]): Non-toxic
- Activity (HeLa [22]): Active
- Activity (HeLa [23]): Active
- IC50 [24]: 200 nM
- Activity (HL-60 [25]): inactive
- Activity (H9c2 [26]): Non-toxic
- Activity (H9c2 [27]): Non-toxic
- IC50 (MCF7 [28]): 1 nM
- Activity [29]: Not Active
- Activity (HL-60 [30]): inactive
- Activity (HL-60 [31]): Active
- Activity (HL-60 [32]): inactive
- Activity (HL-60 [33]): inactive
- Activity (HepG2 [34]): Active
- Activity (HeLa [35]): Active
- IC50 (MCF7 [36]): < 1 nM
